Reference: ChEMBL document CHEMBL2331224 (J Med Chem, 2013)
Activity calls are given as the source filed them. No cut-off for these calls is given here.

Experiments:
Mus musculus [1] = assay: Hepatotoxicity in ICR mouse assessed as increase in ALP level at 30 mg/kg, po for 7 days; type: toxicity, organism-based; set-up: dose 30 mg/kg, route oral; details: in vivo, 168 h
Method in brief: (§1)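 Male ICR mice, 6−7 weeks old, four per cage, grouped by body weight. Oral 30 mg/kg or vehicle (1% ethanol/0.5% CMC in water, 10 mL/kg) once daily for 7 days, body weight recorded daily. After overnight fasting, mice were weighed under ether, and liver was removed and weighed. Serum was analysed on a dry-chemistry analyser for TG, TCHO, ALP, CRE, BUN and other markers. n = 7−23, ANOVA.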

Mus musculus [2] = assay: Toxicity against KKAy mouse assessed as total cholesterol level at 10 mg/kg/day, po for 14 days (reference value: 153.2 +/- 11.1 mg/dL); type: organism-based; set-up: route oral; details: in vivo, 336 h
Mus musculus [3] = assay: Toxicity against KKAy mouse assessed as blood urea nitrogen level at 10 mg/kg/day, po for 14 days (reference value: 21.9 +/- 1.1 mg/dL); type: organism-based; set-up: route oral; details: in vivo, 336 h
Mus musculus [4] = assay: Toxicity against KKAy mouse assessed as plasma ALT level at 10 mg/kg/day, po for 14 days (reference value: 17.6 +/- 0.9 IU); type: organism-based; set-up: route oral; details: in vivo, 336 h
Mus musculus [5] = assay: Antidiabetic activity in KKAy mouse at 10 mg/kg/day, po for 14 days measured on day 15 by oral glucose tolerance test relative to control; type: functional, organism-based
Method in brief: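 On day 15, KK-A^y mice dosed orally at 10 mg/kg/day for 14 days were fasted 17 h and given oral glucose at 1 g/kg. Blood glucose was read by glucose oxidase at 0, 15, 30, 45, 60, 90 and 120 min. n = 4−5.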

Mus musculus [6] = assay: Toxicity in ICR mouse assessed as change in renal function parameters at 30 mg/kg/day, po for 7 days; type: organism-based; set-up: route oral; details: in vivo, 168 h; method in brief: as §1
Mus musculus [7] = assay: Toxicity in ICR mouse assessed as increase in blood total cholesterol level at 30 mg/kg/day, po for 7 days; type: organism-based; set-up: route oral; details: in vivo, 168 h; method in brief: as §1
Mus musculus [8] = assay: Toxicity in ICR mouse assessed as increase in blood triglyceride level at 30 mg/kg/day, po for 7 days; type: organism-based; set-up: route oral; details: in vivo, 168 h; method in brief: as §1
[9] = target: T1, Oxysterols receptor LXR-alpha (Homo sapiens) (UniProt Q13133); assay: Transactivation of LXRalpha (unknown origin) by luciferase reporter gene assay relative to carba-T0901317
T1 sequence (whole entry): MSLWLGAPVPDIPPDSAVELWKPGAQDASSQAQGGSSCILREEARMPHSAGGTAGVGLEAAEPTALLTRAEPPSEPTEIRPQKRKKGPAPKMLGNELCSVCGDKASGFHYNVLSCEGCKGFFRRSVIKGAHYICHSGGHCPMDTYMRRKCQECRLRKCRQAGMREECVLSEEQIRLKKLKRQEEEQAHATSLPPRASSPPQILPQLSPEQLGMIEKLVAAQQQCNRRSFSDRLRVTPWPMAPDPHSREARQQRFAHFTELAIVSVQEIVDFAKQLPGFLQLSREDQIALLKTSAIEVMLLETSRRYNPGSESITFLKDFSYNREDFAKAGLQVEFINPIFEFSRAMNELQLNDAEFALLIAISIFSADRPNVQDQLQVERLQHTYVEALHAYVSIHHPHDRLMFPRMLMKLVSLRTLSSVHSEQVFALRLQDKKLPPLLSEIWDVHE
Method in brief: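 Heterodimer luciferase assay in COS-1 cells cotransfected with RXRα (0.5 μg), partner receptor (PPARγ or LXRα, 0.5 μg) and partner response element reporter (4.0 μg), plus SEAP. Compound (DMSO below 1%) was added with seeding at about 2.0 × 10⁴ cells/well, then 18 h at 37 °C, 5% CO2. Luciferase was normalized to SEAP. Triplicates, three runs.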

[10] = target: T2, Retinoic acid receptor beta (Homo sapiens) (UniProt P10826); assay: Transactivation of RARbeta (unknown origin) by luciferase reporter gene assay relative to Am80
T2 sequence (whole entry): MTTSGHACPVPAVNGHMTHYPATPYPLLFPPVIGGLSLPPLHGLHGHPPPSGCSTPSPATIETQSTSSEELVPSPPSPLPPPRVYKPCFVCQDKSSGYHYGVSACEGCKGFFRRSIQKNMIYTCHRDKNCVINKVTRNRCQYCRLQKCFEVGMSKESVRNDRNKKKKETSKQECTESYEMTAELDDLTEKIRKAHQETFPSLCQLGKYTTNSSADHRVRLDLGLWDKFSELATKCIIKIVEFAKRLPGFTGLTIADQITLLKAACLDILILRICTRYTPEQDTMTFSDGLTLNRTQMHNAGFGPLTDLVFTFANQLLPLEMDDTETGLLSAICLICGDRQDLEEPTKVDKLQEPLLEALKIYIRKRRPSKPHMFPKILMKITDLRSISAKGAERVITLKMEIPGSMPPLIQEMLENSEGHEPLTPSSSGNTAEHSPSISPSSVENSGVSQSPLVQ

[11] = target: T3, Retinoic acid receptor RXR-alpha (Homo sapiens, UniProt P19793); assay: Partial agonist activity at RXRalpha (unknown origin) expressed in COS1 cells after 18 hrs by luciferase reporter gene assay; type: cell-based, COS-1
T3 sequence (P19793 whole entry): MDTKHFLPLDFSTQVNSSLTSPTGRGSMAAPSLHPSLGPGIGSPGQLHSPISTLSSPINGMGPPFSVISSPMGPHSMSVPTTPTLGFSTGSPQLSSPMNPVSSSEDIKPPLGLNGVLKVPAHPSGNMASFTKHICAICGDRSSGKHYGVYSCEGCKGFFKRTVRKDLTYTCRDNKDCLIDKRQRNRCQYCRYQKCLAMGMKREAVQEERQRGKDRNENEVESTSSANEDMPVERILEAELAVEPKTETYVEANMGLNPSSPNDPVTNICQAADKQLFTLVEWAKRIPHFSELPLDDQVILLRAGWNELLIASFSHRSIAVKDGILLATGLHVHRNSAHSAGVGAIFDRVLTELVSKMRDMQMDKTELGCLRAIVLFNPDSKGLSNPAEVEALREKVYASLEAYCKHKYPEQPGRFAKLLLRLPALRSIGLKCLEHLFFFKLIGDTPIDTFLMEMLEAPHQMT
Method in brief: (§2)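 COS-1 cells in DMEM with 10% FBS at 37 °C, 5% CO2, transfected with RXRα, an RXR-response-element luciferase reporter and a SEAP background vector. Cells were seeded at about 2.0 × 10⁴ per well with compound (DMSO below 1%) for 18 h. Luciferase was normalized to SEAP and expressed relative to 1 μM reference RXR full agonist as 100%. EC50 came from full dose-response curves. Triplicates, at least three experiments.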

[12] = target: T4, Retinoic acid receptor RXR-alpha (Homo sapiens) (UniProt P19793); assay: Transactivation of RXRalpha (unknown origin) expressed in COS1 cells at 0.1 uM after 18 hrs by luciferase reporter gene assay relative to bexarotene; type: cell-based; details: COS-1; method in brief: as §2
T4 sequence (whole entry): T3 sequence (P19793 whole entry)

Activity [9]: Active
Activity [10]: Active
EC50 [11]: 15 nM
Efficacy [12]: 21%
Structure (SMILES): Cc1cc2c(cc1-n1c(C(F)(F)F)nc3cc(C(=O)O)ccc31)C(C)(C)CCC2(C)C
Activity (Mus musculus [1]): Toxic
Activity (Mus musculus [2]): 155.3 mg/dL
Activity (Mus musculus [3]): 22.5 mg/dL
Activity (Mus musculus [4]): 17.3 IU
Activity (Mus musculus [5]): inactive
Activity (Mus musculus [6]): Non-toxic
Activity (Mus musculus [7]): Non-toxic
Activity (Mus musculus [8]): Non-toxic
